High-throughput results deposited in PubChem by several laboratories.
A selection: hits, their analogues and other compounds. The true share with any hit is near 5.5%.
KCC2 mod = KCC2 (human) Cl- transport modulation. KCC2 cells, thallium flux FluoZin-2 fluorescence. B-score of Tl+ flux slope (higher = more flux/activation; lower = inhibition) at 10 µM. actives 2.2% (n = 190,000);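 active = thallium flux slope and its plate-corrected score both differing from the plate sample mean at a set confidence after two filtering rounds, in either direction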;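 note: slope of fluorescence scaled to starting intensity during 10 to 20 s after thallium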
STAT3 act = increases IL-6 driven STAT3 reporter signal. U3A cells, IL-6 STAT3-luciferase reporter, luminescence; 100% = signal with IL-6 EC80 alone. activation (% of control), % at 5.6 µM. actives 0.91% (n = 190,000). AID 871;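 active = activation above the screen-wide mean of compound activation plus 3 SD, cut at about 130% in these data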
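Assay system – human STAT1-deficient U3A cells with stable STAT3-luciferase reporter · Also added – IL-6 (33 ng/mL) · Schedule – compound 1 h, then IL-6 6 h at 37 °C · Technique – reporter luminescence signal · Evaluation – % activation versus median of IL-6-stimulated wells · Benchmarks – IL-6-only wells as 100% reference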
STAT3 inh = inhibitors of IL-6 induced STAT3 signaling | U3A cells, IL-6 STAT3-luciferase reporter, luminescence; host cell line lacks STAT1 | inhibition, % at 5.5 µM | actives 0.89% (n = 190,000) | AID 862;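 active = inhibition above the mean inhibition across all screened compounds plus 3 SD, cut at about 44% in these data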
STAT1 blocker = reduces IFN-gamma driven STAT1 reporter signal; AID 920; NIH 3T3 STAT1-luciferase reporter, luminescence; actives 0.35% (n = 200,000); inhibition, % at 5.5 µM;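 active = inhibition above a set limit, the mean inhibition across all tested compounds plus 3 SD, cut at about 34% in these data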
STAT1 act = increases IFN-gamma driven STAT1 reporter signal. actives 2.6% (n = 200,000). activation (% of control), % at 5.5 µM. NIH 3T3 STAT1-luciferase reporter, luminescence; 100% = IFN-gamma alone, no compound;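 active = activation above the screen-wide mean activation plus 3 SD, cut at about 130% in these data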
HSV replic up = increases HSV replication in cells; HSV replication augmentation in cells, fold increase; maximum fold increase; actives 0.005% (n = 220,000); AID 1956; in the data active = maximum fold increase above about 1.5; inconclusive = no clear call, values can overlap the other calls; tested in PC3 cells
KCC2 sec1 = KCC2 (human) modulation, secondary assay | actives 15% (n = 3,700) | shares compounds with KCC2 mod | AID 1713 | normalised thallium flux (F/F0 slope) at 10 µM | HEK293-KCC2, thallium flux, FluoZin2 fluorescence; stronger effect = higher value;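 active = thallium flux slope above the same plate's solvent-only control mean plus 3 SD; inconclusive = the two replicate wells disagree; inactive = no significant difference from solvent-only control wells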
KCC2 bumet counter = thallium flux persisting under bumetanide in KCC2 cells, counter-screen secondary assay | shares compounds with KCC2 mod | HEK293-KCC2 + bumetanide/ouabain, thallium flux FluoZin2; stronger effect = higher value | normalized thallium flux at 10 µM | actives 49% (n = 3,700) | AID 1714;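 active = thallium entry rate above the same plate's blocked-transporter control wells by more than 3 SD; inconclusive = the two repeat wells disagree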;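 note: raw slope of fluorescence over initial fluorescence between 10 and 20 s after thallium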
KCC2 secondary2 = confirmation of human KCC2 transport modulators; shares compounds with KCC2 mod; HEK293-KCC2, thallium flux FluoZin2 fluorescence; actives lie on both sides; F/F0 rise rate, 10–20 s post-thallium; normalized thallium flux at 10 µM; actives 23% (n = 3,700); AID 1715;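 active = thallium flux slope more than 3 SD above or below the plate's solvent-only control mean, mostly below; inconclusive = the two repeat wells disagreed; inactive = no significant shift from solvent-only controls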
HEK counter1 = acts in parental HEK cells, KCC2 counter-screen; thallium flux rate (normalised fluorescence) at 10 µM; actives 46% (n = 3,700); shares compounds with KCC2 mod; HEK293 parental cells, thallium flux FluoZin2, ouabain; baseline-ratio fluorescence slope, 10–20 s after thallium;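 active = thallium flux rate significantly above the same plate's solvent-only control wells, beyond their mean plus 3 SD; inconclusive = the two replicate wells gave conflicting results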
KCC2 ouabain = modulates human KCC2 on retest with ouabain | raw Tl+ flux slope (below DMSO = inhibition, above = activation) at 10 µM | shares compounds with KCC2 mod | HEK293-KCC2, thallium flux FluoZin2 fluorescence; bidirectional: low = inhibitor, high = activator | actives 48% (n = 3,700);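 active = thallium flux slope beyond 3 SD from same-plate DMSO control mean in most replicates, usually higher, sometimes lower; inconclusive = repeat tests gave conflicting results; inactive = no significant difference from controls in most replicates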;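 note: slope of initial-normalized fluorescence between seconds 10 and 20 after thallium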
HEK counter2 = counter-screen for KCC2 modulators: effect in parental HEK293 cells; shares compounds with KCC2 mod; thallium flux slope at 10 µM; AID 1718; actives 33% (n = 3,700); thallium flux FluoZin-2 fluorescence slope;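 active = thallium flux slope above the same plate's solvent-control mean plus 3 SD in both duplicate wells; inconclusive = duplicate wells that disagreed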;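 note: run without ouabain in cells lacking the KCC2 cotransporter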
A number is an active result; – = inactive; ? = inconclusive; · = not tested or not shown.

SMILES	KCC2 mod	STAT3 act	STAT3 inh	STAT1 blocker	STAT1 act	HSV replic up	KCC2 sec1	KCC2 bumet counter	KCC2 secondary2	HEK counter1	KCC2 ouabain	HEK counter2
S=c1[nH]nc(-c2cccc(Cl)c2)n1/N=C/c1ccco1	14	·	·	·	·	–	?	0.021	–	0.018	0.031	–
Cc1ccccc1-n1nnnc1SCc1ncc(-c2ccccc2)o1	-3.4	–	–	–	–	·	–	–	?	?	–	–
CC(C)CCNC(=O)[C@H](CSCc1ccccc1)N1Cc2ccccc2C1=O	-4.2	–	–	–	–	–	0.0058	–	?	?	0.014	–
Cc1[nH]c(=S)sc1Cc1ccc(Cl)c(Cl)c1	49	–	–	–	–	–	?	0.084	?	0.037	0.048	0.015
O=C(O)c1cc(Cl)c(Cl)cc1C(=O)Nc1cccc2cccnc12	–	–	–	–	–	–	·	·	·	·	·	·
S=c1[nH]nc(-c2ccccc2Cl)n1/N=C/C=C/c1ccco1	·	·	·	·	·	–	·	·	·	·	·	·
O=C(CSc1nnc(-c2ccc(F)cc2)o1)N1CCN(C(=O)c2ccco2)CC1	-4.4	–	–	–	–	–	–	–	0.03	–	0.018	–
COc1ccccc1-[n+]1c(C)cc(/C=C2\Sc3ccccc3N2C)cc1C	–	·	·	·	·	?	·	·	·	·	·	·
CCOC(=O)c1c(C)[nH]c(C(=O)C(C)OC(=O)c2oc3ccccc3c2COC)c1C (centres undefined)	–	–	–	–	–	–	·	·	·	·	·	·
CN1CCC(OC(c2ccccc2)c2ccccc2)CC1	4.67	–	–	–	–	–	–	–	–	?	–	–
CC(C)Cc1[nH]c(=O)c(C#N)c2c1CCCC2	–	–	–	–	–	–	–	–	–	?	–	–
CCN(CC)c1ccc2cc(-c3nc(-c4ccc(OC)cc4)cs3)c(=O)oc2c1	–	–	–	–	–	?	·	·	·	·	·	·
O=C(OC1C2CCC1C1CN(CCc3ccccc3)CC12)c1ccccc1 (centres undefined)	–	–	–	–	–	–	·	·	·	·	·	·
Clc1ccc(OCCn2cnc(Cl)c2Cl)cc1	–	·	·	·	·	–	·	·	·	·	·	·
CCNc1nc(SC)nc(N(C#N)CC(=O)OC)n1	–	–	–	–	–	–	·	·	·	·	·	·
COC(=O)c1ccc2c(=O)n(CCCCCC(=O)NCCNC(C)=O)c(=O)[nH]c2c1	5.37	–	–	–	–	–	–	–	–	–	–	–
CCOc1ccccc1N(C(=O)Nc1ccc(Cl)cc1)C1=NCCS1	–	–	–	–	–	–	·	·	·	·	·	·
S=c1nc(-c2ccccc2)[nH]c2ccc(Br)cc12	107	·	·	·	·	–	0.025	0.12	0.099	0.11	0.11	0.096
C/C(=N\NC(=O)CSc1nc(C)cc(C)n1)c1ccc2c(c1)OCCO2	–	–	–	–	–	–	·	·	·	·	·	·
COc1ccc(OCC(O)CNC(=O)c2cccs2)cc1 (centres undefined)	–	·	·	·	·	–	·	·	·	·	·	·
Cc1cccc(-c2n[nH]c(=S)n2/N=C/C=C/c2ccco2)c1	20	·	·	·	·	–	–	0.022	–	0.018	0.028	0.016
S=c1[nH]nc(-c2ccco2)n1/N=C/c1ccc(Cl)c(Cl)c1	–	–	–	–	–	–	·	·	·	·	·	·
COc1ccc(-c2nc3ccccc3n2Cc2ccccc2)cc1	–	–	–	–	–	–	·	·	·	·	·	·
CCOC(=O)C1=C(C)Nc2nc(=S)[nH]n2C1c1ccc(Cl)cc1 (centres undefined)	–	–	–	–	–	·	·	·	·	·	·	·
CN(C)c1ccc(C(=O)c2ccc(O)cc2O)cc1	-3.59	–	–	–	–	–	–	–	–	–	?	–
SMILES	KCC2 mod	STAT3 act	STAT3 inh	STAT1 blocker	STAT1 act	HSV replic up	KCC2 sec1	KCC2 bumet counter	KCC2 secondary2	HEK counter1	KCC2 ouabain	HEK counter2
O=C1NC(=S)N(c2cccc(Cl)c2)C12CCCCC2	4.6	–	–	–	–	–	–	0.011	–	0.013	–	0.012
O=C(NC(=S)Nc1cccc([N+](=O)[O-])c1)c1ccccc1	12	·	·	·	·	–	–	0.03	–	?	–	?
CCOC(=O)N1CCN(C(=S)NC(=O)c2ccc(F)cc2)CC1	4.2	–	–	–	–	–	–	0.011	–	0.013	–	0.016
Cc1noc(/C=C/c2ccco2)c1S(=O)(=O)N1CCC(C(=O)N2CCc3ccccc3C2)CC1	–	–	–	–	–	·	–	–	0.0264	–	?	–
O=C(Nc1ccccc1)c1ccc(F)c(S(=O)(=O)N2CCOCC2)c1	–	–	–	–	–	–	·	·	·	·	·	·
Cc1ccc(S(=O)(=O)NC(C)C(=O)NC2CCCCCC2)cc1 (centres undefined)	–	–	–	–	–	–	·	·	·	·	·	·
O=C(O)c1cc([N+](=O)[O-])ccc1N1CCC(Cc2ccccc2)CC1	-4.64	–	–	–	–	–	–	?	?	–	0.0152	–
CCSc1nc2c(cnn2-c2ccccc2)c(=O)n1N	4.6	·	·	·	·	–	–	0.02	–	0.01	0.034	0.011
CCCCn1c(-c2csc3ccccc23)n[nH]c1=S	4.75	–	–	–	–	·	–	0.0229	?	0.0204	0.0276	0.0227
COc1ccc(OC)c(NC(=O)c2nc3ccccc3s2)c1	–	–	–	–	–	–	·	·	·	·	·	·
